Fewer inactive variants are shown than the library holds.
B1: tRNA (parent)
chain: GUUCCGUUGGCGUAAUGGUAACGCGUCUCCCUCCUAAGGAGAAGACUGCGGGUUCGAGUCCCGUACGGAACG

Variants of: B1
Assay: yeast fitness relative to wild type (ratio to wild type); higher = fitter; tRNA-Arg(CCU), competitive growth, 37 C, YPD
Summary of the method: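 Changes in genotype frequencies gave Darwinian fitness relative to wild type. Frequencies were read by 100-nucleotide paired-end sequencing of gene amplicons before and after pooled Saccharomyces cerevisiae strains, carrying tRNA-Arg(CCU) gene variants at the native locus, were competed in YPD at 37°C for 24 hours in six replicates. A genotype was kept only with ≥ 100 starting reads, and estimates < 0.5 were set to 0.5.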

Variant | yeast fitness
GUUUCGUUGGCGUAAUGGUAACGCGUCUCCCUCCUAAGGAGAAGACUGGGGGUUCGAGUCCCGUACGGAGCG | 0.602
GUUUCGUUGGCGUAAUGGUAACGCGUCUCCUUCCUAAGGAGAAGCUUGCGGGUUCGAGUCCCGUACGGAACG | 1.01
GUUUCGUUGGCGUAAUGGUAACGCGUCUCCCUCCUAAGGAGAAGACUGCGGGUUCGAGUGCCGUACGGCACG | 0.52
GUUUCGUUGGCGUAAUGGUAACGCGUCUCCCUCAUAAGGAGAAGACUGCGGGUUCGAGUCCCGUACGGAACG | 0.846
GUUUCGUUGGCGUAAUGGUAACGCGUCUCCCUCCUAAGGAGAAGACUGUGGGUUAGAGUCCCGUACGGAACG | ≤ 0.5
GUUUCGUUGGCGUAAUGGUAACGCGUCUCCCUCCUAAGGAGAAGAGUGCGGGUUCGAGUCCCGUAGGGAACG | 0.539
GUUUCGUUGGCGUAAUGGUAACGCGUCUCCCUCCUAAGGAGAAGACUGCGGGUUAGAGUCCCGAUCGGAACG | ≤ 0.5
GUUUCGUUGGCGUAAUGGUAACGCGUCUCCCUCCUAAGGAGAAGACUGUGGGUUCGAGUCGCGUACGGAACG | 0.594
GUUUCGUUGGCGUAAUGGUAACGCGUCUCCCUCCUAAGGAGAAGACUGGGGGUUCGAGUCCCGUACGAACCG | 0.606
GUUUCGUUGGCGUAAUGGUAACGCGUCUCCCUACUAAGGAGAAGACUGCGGGUUCGAGUCUCGUACGGAACG | 0.597
GUUUCGUUGGCGUAAUGGUAACGCGUCUCCGUCCUAAGGAGAAGACUGCGGGUUCGAGUCCCGUUCCGAACG | ≤ 0.5
GUUUCGUUGGCGUAAUGGUAACGCGUCUCCAUCCUGAGGAGAACACUGCGGGUUCGAGUCCCGUACGGAACG | 0.59
GUUUCGUUGGCGUAAUGGUAACGCGUCUCCCUCCUAAGGAGAAGACUGUGGGUUCGACUCCCGUACGGAACG | 0.782
GUUUCGUUGGCGUAAUGGUAACGCGUCUCUCUCCUAAAGAGAAGACUGCGGGUUCGAGUCCCGUACGCAACG | ≤ 0.5
GUUUCGUUGGCGUAAUGGUAACGCGUCUCCUUCCUAAGGAGAAGACUGCGGGUUCGAGUCUCGUACGCAACG | ≤ 0.5
GUUUCGUUGGCGUAAUGGUAACGCGUCUCCUUCCUAUGGAGAAGACUGCGGGUUCGAGUCCCGUACGGAACG | 0.617
GUUUCGUUGGCGUAAUGGUAACGCGUCUCCCUGCUAAGGAGAAGACUGCGGGUUCGAGUGCCGUACGGAACG | ≤ 0.5
GUUUCGUUGGCGUAAUGGUAACGCGUCUCCUUCCUAAGGAGAAGACUGCGGCUUCGAGUCACGUACGGAACG | ≤ 0.5
GUUUCGUUGGCGUAAUGGUAACGCGUCUCCCUACUAAGGAGAAGACUGCGGGUGCGAGUCCCGUACGGAACG | ≤ 0.5
GUUUCGUUGGCGUAAUGGUAACGCGUCUCCCUCCUAAGGAGAAGACUGCGGGUUGGAGUCCCGUGCGGAACG | ≤ 0.5
GUUUCGUUGGCGUAAUGGUAACGCGUCUCCCUCUUAAGGAGAAGACUGCGGGUUCGAGACCCGUACGGAACG | ≤ 0.5
GUUUCGUUGGCGUAAUGGUAACGCGUCUCCCUCCUAAGGAGAAGACUGCGGGUUUGAGGCCCGUACGGAACG | 0.587
GUUUCGUUGGCGUAAUGGUAACGCGUCUCCCUCCUAAGGAGAAGAAUGCGGGUUCGAGUCCCGUACGGAACG | 0.841
GUUUCGUUGGCGUAAUGGUAACGCGUCUCCCUCCUAAGGAGAAGAUUGCGGGUUCGAGUCCCGUACGGAACG | 1.01
GUUUCGUUGGCGUAAUGGUAACGCGUCUCCCUCCUAAGGAGAAGAGUGCGGGUUCGAGUCCCGUACGGACCG | 1.01

Variant | yeast fitness
GUUUCGUUGGCGUAAUGGUAACGCGUCUCCCUCCUAAGGAGAAGACUGCGGGUUCGAGUACCGUACGGAACG | 0.532
GUUUCGUUGGCGUAAUGGUAACGCGUCUCCCUCCUAAGGAGAAGACUGCGGGUUCGAGUGCCGUACGGAACG | 0.671
GUUUCGUUGGCGUAAUGGUAACGCGUCUCCCUACUAAGGACAAGACUGCGGGUUCGAGUUCCGUUCGGUACG | ≤ 0.5
GUUUCGUUGGCGUAAUGGUAACGCGUCUCUGUCCUAAGGAGAAGACUGCGGGUUCGAGUCCUGUACGGAACG | 0.766
GUUUCGUUGGCGUAAUGGUAACGCGUCUCCGUCCUAAAGAGAAGACUGCGGGUUCGAGUCACAUACGGAACG | ≤ 0.5
GUUUCGUUGGCGUAAUGGUAACGCGUCUCCCUCCUAAGGAGAAGACUGCGGGUUUGAGUCUCGUACGGAACG | 0.673
GUUUCGUUGGCGUAAUGGUAACGCGUCUCCUUCCUAAGGAGAAGACUGCGGGUUCGAGUCCCGUACCGAACG | 0.598
GUUUCGUUGGCGUAAUGGUAACGCGUCUCCCUCAUAAGGAGAAGACUGCGGGUUCAAGUGCCGUACGGAACG | ≤ 0.5
GUUUCGUUGGCGUAAUGGUAACGCGUCUCCCUACUAAGGAGAAGACUGCGGGUUCGAGUCCCGUACGGAACG | 0.724
GUUUCGUUGGCGUAAUGGUAACGCGUCUCCAUCCUACGGAGAAGACUACGGGUUCGACUCCCGUACGGAACG | ≤ 0.5
GUUUCGUUGGCGUAAUGGUAACGCGUCUCCCUCGUAAGGAGAAGACUGGGGGUUCGAGUCCCGUACGCAACG | ≤ 0.5
GUUUCGUUGGCGUAAUGGUAACGCGUCUCCCUCCUAAGGAGAAGAGUGCGGGUUUGAGUCCCGUACGGAACG | 0.576
GUUUCGUUGGCGUAAUGGUAACGCGUCUCUCUCCUAAGGAGAAGACUGCGGGUUCGAGUCCAGUACGGAACG | ≤ 0.5
GUUUCGUUGGCGUAAUGGUAACGCGUCUCCCUCCUAAGGAGAAGAAUGCAGGUUCGAGUCUUGUACGGAACG | 1.09
GUUUCGUUGGCGUAAUGGUAACGCGUCUCCGUCCUAAGGAGAAGACUGCGGGUUCGAGUCCCGUACGGAACG | 0.868
GUUUCGUUGGCGUAAUGGUAACGCGUCUCCAUCCUAAGGAGAAGACUGCGGGUUCGAGUCCCGUACGGAACG | 0.827
GUUUCGUUGGCGUAAUGGUAACGCGUCUCCCUCGUAAGGAGAAGACUGCGGGUUCGAGUCCCCUACGGCACG | ≤ 0.5
GUUUCGUUGGCGUAAUGGUAACGCGUCUCUCUCCUAAGGAGAAGACUGCGGGUUCGAGUCCCGUACGGUACG | 0.736
GUUUCGUUGGCGUAAUGGUAACGCGUCUCCCUACUAAGGAGAAGACUGCGGGUUCGAGUCCCGUACGAAACG | ≤ 0.5
GUUUCGUUGGCGUAAUGGUAACGCGUCUCCGUCCUAGGGAGAAGACUGCGGGUUCGAGUCCCGUACGGAACG | 0.526
GUUUCGUUGGCGUAAUGGUAACGCGUCUCCCUGGUAAGGAGAAGACUGCGCGUCCGAGUCCCGUACGGAACG | 0.561
GUUUCGUUGGCGUAAUGGUAACGCGUCUCCCUCCUAAGGAGAAGACUGGCGGUUCGAGUCCCGUACGGAACG | ≤ 0.5
GUUUCGUUGGCGUAAUGGUAACGCGUCUCCCUCCUAAGGAGAAGACUGCGGGUUGGAGUCCCGUACGGAACG | 0.636
GUUUCGUUGGCGUAAUGGUAACGCGUCUCCCUCCUAAGGAGAAGACUGCGGGUUAGAGUCCCGUACGGAACG | 0.701
GUUUCGUUGGCGUAAUGGUAACGCGUCUCCUUCCUAAGGAGAAGACUGCGGGUUGGAGUCCCGUACGGACCG | ≤ 0.5

Variant | yeast fitness
GUUUCGUUGGCGUAAUGGUAACGCGUCUCUCUCCUAAGGAGAAGACUCCGGGUUCGAGUCCCGUACGCAACG | ≤ 0.5
GUUUCGUUGGCGUAAUGGUAACGCGUCUCCCUCCUAAGGAGAAGACUGCGGGUUUGAGUCCCGUACGGUACG | 0.745
GUUUCGUUGGCGUAAUGGUAACGCGUCUCCGUCCUAAGGAGCAGACUGCGGGUUCGAGUCCCGUAUGGAACG | ≤ 0.5
GUUUCGUUGGCGUAAUGGUAACGCGUCUCCCUCCUAAGGAGAAGACUGGGGGUUCGCGUCCCGUACGGAACG | ≤ 0.5
GUUUCGUUGGCGUAAUGGUAACGCGUCUCCCUCCUAAGGAGAAGACUGCGGGUUGGAGUCCCGUGGGGAACG | ≤ 0.5
GUUUCGUUGGCGUAAUGGUAACGCGUCUCCUUCCUAAGGAGAGGACUGCGGGUUCGAGUCACAUUGGGAACG | 0.575
GUUUCGUUGGCGUAAUGGUAACGCGUCUCCCUGCUGAGGAGAAGACUGCGGGUUCGAGUCCCGUACACAACG | 0.604
GUUUCGUUGGCGUAAUGGUAACGCGUCUCCCUCGUAAGGAGAAGACUGCGGAUUCGAGUCCCGUACGGCACG | ≤ 0.5
GUUUCGUUGGCGUAAUGGUAACGCGUCUCCCUACUAAGGAGAAGACUGUGGGUGCGAGUCCCGUACGGAACG | ≤ 0.5
GUUUCGUUGGCGUAAUGGUAACGCGUCUCUCUCCUAAGGAGAAGACUGCGGGGUCCAGUCCGGUACGGAACG | ≤ 0.5
GUUUCGUUGGCGUAAUGGUAACGCGUCUCCCUCUUAAGGAGAAGACUGCGGGUUCGAGUCCCGUACGCAACG | ≤ 0.5
GUUUCGUUGGCGUAAUGGUAACGCGUCUCCUUCCUAAGGAGAAGACUGCGGGUUCGAGUCCCGUACGGCACG | 0.669
GUUUCGUUGGCGUAAUGGUAACGCGUCUCCCUCCUAAGGAGAAGAGUGCGAAUUCGAGUCCCGUACGGAACG | ≤ 0.5
GUUUCGUUGGCGUAAUGGUAACGCGUCUCCCUCGUAAGGAGAAGACUGCGGGUUCGAGUCCCGUAAGGAACG | 0.562
GUUUCGUUGGCGUAAUGGUAACGCGUCUCCCUCAUAAGGAGAAGACUGCGGGUUCGAGUCCUGUACGGAACG | 0.566
GUUUCGUUGGCGUAAUGGUAACGCGUCUCCCUCCUAAGGAGAAGAUUGCGGGUUCGAGUCCCGUACGGAGCG | 0.772
GUUUCGUUGGCGUAAUGGUAACGCGUCUCCCUCCUAAGGAGAAGACUGCGGGUUUGUGUCCCGUACGGAACG | 0.536
GUUUCGUUGGCGUAAUGGUAACGCGUCUCCCUCCUAAGGAGAAGAUUGCGGGUUCGAGUCCUGUACGGAACG | 0.806
GUUUCGUUGGCGUAAUGGUAACGCGUCUCCCUGCUAAGGAGAAGACGGCGGGUUCGAGUCCCGUACGGAACG | 0.591
GUUUCGUUGGCGUAAUGGUAACGCGUCUCCCUCCUAAGGAGAAGACUGAGGGUUCGAGUCCCGUUCGGAACG | 0.583
GUUUCGUUGGCGUAAUGGUAACGCGUCUCCCUCCUAAGGAGAAGACUGUGGGUUCGAGUCCCGAACGGAACG | 0.589
GUUUCGUUGGCGUAAUGGUAACGCGUCUCCCUCCUAAGGAGAAGACUGGGGGUUCGAGUCCCGUACGGAACG | 0.874
GUUUCGUUGGCGUAAUGGUAACGCGUCUCCGUCCUAAGGAGAAGACUGCGGGUUUGAGUCCCGUACGCAACG | ≤ 0.5
GUUUCGUUGGCGUAAUGGUAACGCGUCUCCGUCGUAAGGAGAUGACUGCGGGUUCGAGUCCCGUACGCGACG | ≤ 0.5
GUUUCGUUGGCGUAAUGGUAACGCGUCUCCUUCCUACGGAGAAGACUGCGGGUUCGAGUCCCGUAUGGUACG | ≤ 0.5
